Results taken from ChEMBL document CHEMBL2069246, “Oxadiazoles in medicinal chemistry” (J Med Chem, 2012).
≈ marks a conversion by molar mass, not a printed value.

Experiments:
[1] = Lipophilicity, log D of the compound at pH 7.4; format: physicochemical; conditions: buffer
[2] = Aqueous solubility of the compound in HBSS buffer at pH 7.4; format: physicochemical
[3] = Intrinsic clearance in human liver microsomes at 1 mg/ml; format: ADME, Microsome; conditions: read-out: CLH
In short: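 Compound incubated 45 min at 37 °C with human liver microsomes at 1 mg/mL. CLint is taken from the rate of parent disappearance.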

[4] = biological target: T1, Cytochrome P450 3A4 (Homo sapiens, UniProt P08684); experiment: Inhibition of human recombinant CYP3A4 coexpressed in Escherichia coli; format: ADME
T1 sequence (P08684 whole entry, canonical isoform): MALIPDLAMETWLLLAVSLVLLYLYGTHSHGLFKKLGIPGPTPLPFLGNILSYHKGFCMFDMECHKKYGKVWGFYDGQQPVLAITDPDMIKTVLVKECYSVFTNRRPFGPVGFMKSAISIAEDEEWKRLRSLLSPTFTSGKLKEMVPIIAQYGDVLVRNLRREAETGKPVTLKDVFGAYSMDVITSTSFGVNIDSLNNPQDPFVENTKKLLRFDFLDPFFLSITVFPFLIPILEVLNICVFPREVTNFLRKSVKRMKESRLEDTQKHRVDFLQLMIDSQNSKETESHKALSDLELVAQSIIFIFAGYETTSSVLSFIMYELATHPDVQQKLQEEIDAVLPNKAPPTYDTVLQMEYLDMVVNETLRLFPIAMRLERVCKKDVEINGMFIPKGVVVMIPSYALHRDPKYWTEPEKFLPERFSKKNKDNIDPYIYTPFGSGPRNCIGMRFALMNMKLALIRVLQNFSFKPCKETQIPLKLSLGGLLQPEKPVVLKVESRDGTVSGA
In short: (§1)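 Human recombinant cytochrome P450s at 37 °C. Read-out is inhibition of metabolic degradation of each isoform's substrate. Percent inhibition is measured at five test concentrations and converted to IC50.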

[5] = biological target: T2, Cytochrome P450 2D6 (Homo sapiens, UniProt P10635); experiment: Inhibition of human recombinant CYP2D6 coexpressed in Escherichia coli; format: ADME; in short: as §1
T2 sequence (P10635 whole entry): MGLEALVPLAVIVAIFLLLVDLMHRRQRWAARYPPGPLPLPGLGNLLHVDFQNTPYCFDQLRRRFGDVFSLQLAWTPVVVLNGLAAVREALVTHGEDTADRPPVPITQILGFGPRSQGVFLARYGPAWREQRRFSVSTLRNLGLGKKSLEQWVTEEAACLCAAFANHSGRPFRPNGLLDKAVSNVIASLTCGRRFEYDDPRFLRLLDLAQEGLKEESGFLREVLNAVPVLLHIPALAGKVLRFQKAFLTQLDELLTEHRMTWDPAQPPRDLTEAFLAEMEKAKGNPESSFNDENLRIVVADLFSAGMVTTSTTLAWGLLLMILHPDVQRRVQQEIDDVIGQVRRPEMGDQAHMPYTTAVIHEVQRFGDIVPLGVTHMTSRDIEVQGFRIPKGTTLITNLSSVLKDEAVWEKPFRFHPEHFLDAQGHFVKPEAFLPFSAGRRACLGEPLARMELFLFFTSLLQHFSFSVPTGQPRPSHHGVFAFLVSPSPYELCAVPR

[6] = biological target: T3, Cytochrome P450 2C8 (Homo sapiens, UniProt P10632); experiment: Inhibition of human recombinant CYP2C8 coexpressed in Escherichia coli; format: ADME; in short: as §1
T3 sequence (P10632 whole entry): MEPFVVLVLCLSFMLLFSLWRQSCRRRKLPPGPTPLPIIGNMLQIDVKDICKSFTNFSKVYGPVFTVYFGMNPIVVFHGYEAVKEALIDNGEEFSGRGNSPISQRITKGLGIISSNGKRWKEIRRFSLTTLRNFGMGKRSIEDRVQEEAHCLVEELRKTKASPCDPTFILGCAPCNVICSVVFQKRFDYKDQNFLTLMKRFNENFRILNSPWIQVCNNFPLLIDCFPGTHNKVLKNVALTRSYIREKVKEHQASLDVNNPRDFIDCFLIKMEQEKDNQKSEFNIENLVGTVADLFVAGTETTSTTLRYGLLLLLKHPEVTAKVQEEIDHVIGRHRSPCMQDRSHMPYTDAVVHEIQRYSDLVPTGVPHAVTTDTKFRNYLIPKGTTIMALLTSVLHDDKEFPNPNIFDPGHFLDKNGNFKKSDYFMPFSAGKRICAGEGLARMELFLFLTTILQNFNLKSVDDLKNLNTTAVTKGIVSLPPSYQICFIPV

[7] = biological target: T4, Cytochrome P450 2C9 (Homo sapiens, UniProt P11712); experiment: Inhibition of human recombinant CYP2C9 coexpressed in Escherichia coli; format: ADME; in short: as §1
T4 sequence (P11712 whole entry): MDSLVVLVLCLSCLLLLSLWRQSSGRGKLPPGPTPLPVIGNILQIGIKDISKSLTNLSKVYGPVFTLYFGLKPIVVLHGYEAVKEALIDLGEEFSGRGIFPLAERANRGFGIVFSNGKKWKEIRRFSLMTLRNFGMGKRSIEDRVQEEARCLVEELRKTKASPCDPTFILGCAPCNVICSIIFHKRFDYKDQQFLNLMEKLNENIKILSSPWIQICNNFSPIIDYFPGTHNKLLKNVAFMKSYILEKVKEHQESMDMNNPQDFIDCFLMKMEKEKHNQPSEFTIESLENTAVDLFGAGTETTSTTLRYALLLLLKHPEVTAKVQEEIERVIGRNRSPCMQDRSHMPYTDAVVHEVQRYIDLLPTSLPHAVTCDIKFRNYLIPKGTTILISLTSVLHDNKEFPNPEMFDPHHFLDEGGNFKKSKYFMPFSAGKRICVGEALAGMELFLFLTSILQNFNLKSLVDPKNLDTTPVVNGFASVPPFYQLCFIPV

[8] = biological target: T5, Cytochrome P450 2C19 (Homo sapiens, UniProt P33261); experiment: Inhibition of human recombinant CYP2C19 coexpressed in Escherichia coli; format: ADME; in short: as §1
T5 sequence (P33261 whole entry): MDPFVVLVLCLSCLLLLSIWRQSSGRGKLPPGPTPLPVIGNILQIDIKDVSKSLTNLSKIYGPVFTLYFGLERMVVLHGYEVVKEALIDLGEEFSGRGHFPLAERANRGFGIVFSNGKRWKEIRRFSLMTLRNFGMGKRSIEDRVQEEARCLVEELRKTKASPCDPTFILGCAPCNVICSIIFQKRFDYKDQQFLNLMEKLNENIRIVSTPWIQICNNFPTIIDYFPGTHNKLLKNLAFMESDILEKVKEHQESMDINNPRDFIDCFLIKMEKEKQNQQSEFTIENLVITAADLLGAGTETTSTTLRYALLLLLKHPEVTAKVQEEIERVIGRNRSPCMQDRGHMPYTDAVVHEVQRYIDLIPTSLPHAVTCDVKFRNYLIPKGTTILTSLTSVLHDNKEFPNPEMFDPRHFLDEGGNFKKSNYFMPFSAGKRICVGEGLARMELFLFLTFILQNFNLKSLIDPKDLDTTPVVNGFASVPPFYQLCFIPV

[9] = biological target: T6, Cytochrome P450 1A2 (Homo sapiens, UniProt P05177); experiment: Inhibition of human recombinant CYP1A2 coexpressed in Escherichia coli using phenacetin as probe; format: ADME; in short: as §1
T6 sequence (P05177 whole entry): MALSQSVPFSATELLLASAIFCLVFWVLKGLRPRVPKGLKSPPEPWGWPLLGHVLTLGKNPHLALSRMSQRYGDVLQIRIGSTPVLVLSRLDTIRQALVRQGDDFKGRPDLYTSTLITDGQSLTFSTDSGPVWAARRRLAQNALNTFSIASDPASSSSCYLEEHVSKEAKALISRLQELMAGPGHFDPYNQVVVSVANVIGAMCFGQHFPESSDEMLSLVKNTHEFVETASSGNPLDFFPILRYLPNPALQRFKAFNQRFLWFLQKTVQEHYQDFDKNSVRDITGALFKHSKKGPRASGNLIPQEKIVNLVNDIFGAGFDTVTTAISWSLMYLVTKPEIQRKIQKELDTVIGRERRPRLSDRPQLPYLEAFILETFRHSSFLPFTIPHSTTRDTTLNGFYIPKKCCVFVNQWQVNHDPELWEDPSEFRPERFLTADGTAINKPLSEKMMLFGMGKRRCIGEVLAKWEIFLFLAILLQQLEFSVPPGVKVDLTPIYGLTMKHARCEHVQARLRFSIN

[10] = biological target: T1, Cytochrome P450 3A4; experiment: Activity of human recombinant CYP3A4 assessed as enzyme contribution towards compound metabolism at 37 degC; format: ADME; parameters: concentration or dose not given beside the values
In short: (§2)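 CYP reaction phenotyping with human recombinant P450 isoforms at 37 °C. Each isoform's share of compound metabolism is given as percent contribution relative to the other isoforms in the test.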

[11] = biological target: T2, Cytochrome P450 2D6; experiment: Activity of human recombinant CYP2D6 assessed as enzyme contribution towards compound metabolism at 37 degC; format: ADME; in short: as §2
[12] = biological target: T6, Cytochrome P450 1A2; experiment: Activity of human recombinant CYP1A2 assessed as enzyme contribution towards compound metabolism at 37 degC; format: ADME; in short: as §2
[13] = biological target: T4, Cytochrome P450 2C9; experiment: Activity of human recombinant CYP2C9 assessed as enzyme contribution towards compound metabolism at 37 degC; format: ADME; in short: as §2
[14] = biological target: T5, Cytochrome P450 2C19; experiment: Activity of human recombinant CYP2C19 assessed as enzyme contribution towards compound metabolism at 37 degC; format: ADME; in short: as §2
[15] = biological target: T3, Cytochrome P450 2C8; experiment: Activity of human recombinant CYP2C8 assessed as enzyme contribution towards compound metabolism at 37 degC; format: ADME; in short: as §2
[16] = biological target: Voltage-gated inwardly rectifying potassium channel KCNH2 (Homo sapiens, UniProt Q12809); experiment: Inhibition of human ERG channel expressed in CHO cells by patch clamp assay
Voltage-gated inwardly rectifying potassium channel KCNH2, sequence (Q12809 whole entry): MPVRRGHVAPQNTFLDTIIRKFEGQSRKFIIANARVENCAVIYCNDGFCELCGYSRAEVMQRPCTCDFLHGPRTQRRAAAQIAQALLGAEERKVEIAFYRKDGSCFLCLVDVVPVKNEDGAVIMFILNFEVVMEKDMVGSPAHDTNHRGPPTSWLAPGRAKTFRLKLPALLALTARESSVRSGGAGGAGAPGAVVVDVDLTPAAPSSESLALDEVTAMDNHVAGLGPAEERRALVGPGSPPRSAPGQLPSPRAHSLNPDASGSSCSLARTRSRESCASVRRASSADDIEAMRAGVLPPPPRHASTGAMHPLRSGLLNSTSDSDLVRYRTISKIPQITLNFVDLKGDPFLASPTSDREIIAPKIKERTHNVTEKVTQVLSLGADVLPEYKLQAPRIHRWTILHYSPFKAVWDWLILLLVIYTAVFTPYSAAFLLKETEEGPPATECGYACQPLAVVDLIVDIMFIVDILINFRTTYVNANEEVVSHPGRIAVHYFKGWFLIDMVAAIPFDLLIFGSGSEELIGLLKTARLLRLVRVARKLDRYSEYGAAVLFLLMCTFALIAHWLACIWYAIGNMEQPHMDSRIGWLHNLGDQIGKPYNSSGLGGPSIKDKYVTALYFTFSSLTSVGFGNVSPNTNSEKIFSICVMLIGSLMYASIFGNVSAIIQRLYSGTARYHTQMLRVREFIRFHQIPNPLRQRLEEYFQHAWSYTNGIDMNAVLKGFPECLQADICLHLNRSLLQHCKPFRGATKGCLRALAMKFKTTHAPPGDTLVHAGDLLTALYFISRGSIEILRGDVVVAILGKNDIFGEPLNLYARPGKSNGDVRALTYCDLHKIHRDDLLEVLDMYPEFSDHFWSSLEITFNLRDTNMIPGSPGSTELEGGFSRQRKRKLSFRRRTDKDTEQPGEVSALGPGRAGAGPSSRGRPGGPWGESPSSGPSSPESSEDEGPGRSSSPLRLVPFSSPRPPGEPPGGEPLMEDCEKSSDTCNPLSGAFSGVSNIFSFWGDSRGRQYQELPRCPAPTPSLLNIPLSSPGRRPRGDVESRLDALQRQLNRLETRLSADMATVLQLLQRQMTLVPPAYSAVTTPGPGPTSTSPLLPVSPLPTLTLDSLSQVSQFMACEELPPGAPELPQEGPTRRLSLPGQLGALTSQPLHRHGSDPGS

[17] = Dissociation constant, pKa of the compound; format: physicochemical
[18] = biological target: CYP3A4 (Homo sapiens, UniProt P08684); experiment: Time dependent inhibition of human recombinant CYP3A4 coexpressed in Escherichia coli at 50 uM using midazolam as probe; format: ADME
CYP3A4, sequence (P08684 whole entry): as the sequence (P08684 whole entry, canonical isoform) above
In short: (§3)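 Time-dependent inhibition of human recombinant P450s. Compound is preincubated 30 min at 37 °C with and without NADPH, then percent inhibition is read. Run at 10 and 50 μM, with the 50 μM value reported.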

[19] = biological target: CYP2D6 (Homo sapiens, UniProt P10635); experiment: Time dependent inhibition of human recombinant CYP2D6 coexpressed in Escherichia coli at 50 uM using bufuralol as probe; format: ADME; in short: as §3
CYP2D6, sequence (P10635 whole entry): as the sequence (P10635 whole entry) above

[20] = biological target: T7, CYP2C8 (Homo sapiens, UniProt P10632); experiment: Time dependent inhibition of human recombinant CYP2C8 coexpressed in Escherichia coli at 50 uM using amodiaquine as probe; format: ADME; in short: as §3
T7 sequence (P10632 whole entry): T3 sequence (P10632 whole entry)

[21] = biological target: CYP2C9 (Homo sapiens, UniProt P11712); experiment: Time dependent inhibition of human recombinant CYP2C9 coexpressed in Escherichia coli at 50 uM using diclofenac as probe; format: ADME; in short: as §3
CYP2C9, sequence (P11712 whole entry): as the sequence (P11712 whole entry) above

[22] = biological target: CYP2C19 (Homo sapiens, UniProt P33261); experiment: Time dependent inhibition of human recombinant CYP2C19 coexpressed in Escherichia coli at 50 uM using mephenytoin as probe; format: ADME; in short: as §3
CYP2C19, sequence (P33261 whole entry): as the sequence (P33261 whole entry) above

[23] = biological target: T8, CYP1A2 (Homo sapiens, UniProt P05177); experiment: Time dependent inhibition of human recombinant CYP1A2 coexpressed in Escherichia coli at 50 uM using phenacetin as probe; format: ADME; in short: as §3
T8 sequence (P05177 whole entry): T6 sequence (P05177 whole entry)

## CCCc1cc(O)nc(SCc2nc(-c3ccccc3)no2)n1
[1]
  logD: 3.1
[2]
  solubility: 5 µM (≈ 1.64 µg/mL)

## c1ccc(-c2nnc(-c3ccccc3)o2)cc1
[1]
  logD: 4
[2]
  solubility: 26 µM (≈ 5.78 µg/mL)

## c1ccc(CN2CCN(Cc3nnc(-c4ccccc4)o3)CC2)cc1
[1]
  logD: 3.6
[3]
  microsomal CLint: 4 µL/min/mg
[4]
  IC50: > 20 µM
[5]
  IC50: > 20 µM
[6]
  IC50: > 20 µM
[7]
  IC50: > 20 µM
[8]
  IC50: > 20 µM
[9]
  IC50: > 20 µM
[10]
  Activity: 92%
[11]
  Activity: 1.7%
[12]
  Activity: 0%
[13]
  CYP isoform contribution to compound metabolism: 1.2%
[14]
  Activity: 3.2%
[15]
  Activity: 1.5%
[16]
  IC50: 27.3 µM
[17]
  pKa: 6.7

## CCCc1cc(=O)[nH]c(SCc2nnc(-c3ccccc3)o2)n1
[1]
  logD: 2.2
[2]
  solubility: 81 µM (≈ 26.6 µg/mL)

## Clc1cc(-c2nc(CSc3nnc(-c4ccncc4)n3C3CC3)no2)ccn1
[3]
  microsomal CLint: > 300 µL/min/mg
[4]
  IC50: 14.2 µM
[5]
  IC50: > 20 µM
[6]
  IC50: > 20 µM
[7]
  IC50: > 20 µM
[8]
  IC50: > 20 µM
[9]
  IC50: > 20 µM
[18]
  inhibition at 50 µM: 30%
[19]
  inhibition at 50 µM: < 11%
[20]
  inhibition at 50 µM: < 14%
[21]
  inhibition at 50 µM: < 19%
[22]
  inhibition at 50 µM: < 12%
[23]
  inhibition at 50 µM: < 10%
[10]
  Activity: 99.5%
[11]
  Activity: 0%
[12]
  Activity: 0.2%
[13]
  CYP isoform contribution to compound metabolism: 0%
[14]
  Activity: 0.1%
[15]
  Activity: 0.2%

## Clc1cc(-c2nnc(CSc3nnc(-c4ccncc4)n3C3CC3)o2)ccn1
[3]
  microsomal CLint: 8 µL/min/mg
[4]
  IC50: > 20 µM
[5]
  IC50: > 20 µM
[6]
  IC50: > 20 µM
[7]
  IC50: > 20 µM
[8]
  IC50: > 20 µM
[9]
  IC50: > 20 µM
[18]
  inhibition at 50 µM: < 7%
[19]
  inhibition at 50 µM: < 11%
[20]
  inhibition at 50 µM: < 14%
[21]
  inhibition at 50 µM: < 19%
[22]
  inhibition at 50 µM: < 12%
[23]
  inhibition at 50 µM: < 10%
[10]
  Activity: 100%
[11]
  Activity: 0%
[12]
  Activity: 0%
[13]
  CYP isoform contribution to compound metabolism: 0%
[14]
  Activity: 0%
[15]
  Activity: 0%

## CN(Cc1nc2ccccc2c(=O)[nH]1)Cc1nnc(-c2ccccc2)o1
[1]
  logD: 2
[16]
  IC50: > 33 µM
[17]
  pKa: 2.3

## c1ccc(-c2noc(CN3CCN(Cc4nc5ccccc5s4)CC3)n2)cc1
[1]
  logD: 5.3
[16]
  IC50: 13 µM
[17]
  pKa: 4.4

## c1ccc(-c2nnc(CN3CCN(Cc4nc5ccccc5s4)CC3)o2)cc1
[1]
  logD: 3.9
[16]
  IC50: 30 µM
[17]
  pKa: 4.4

## C[C@@H](Oc1nnc(-c2ccncc2)n1C)c1noc(-c2cccc(Cl)c2)n1
[1]
  logD: 3
[16]
  IC50: 11.6 µM
[17]
  pKa: 3.4

## C[C@@H](Oc1nnc(-c2ccncc2)n1C)c1nnc(-c2cccc(Cl)c2)o1
[1]
  logD: 2.3
[16]
  IC50: 21.5 µM
[17]
  pKa: 3.7

## c1cncc(-c2ccc(-c3noc(C4CN5CCC4CC5)n3)o2)c1 (stereo unspecified)
[1]
  logD: 0.7
[16]
  IC50: 6.4 µM
[17]
  pKa: 8.8

## c1cncc(-c2ccc(-c3nnc(C4CN5CCC4CC5)o3)o2)c1 (stereo unspecified)
[1]
  logD: < 0
[16]
  IC50: 20.2 µM
[17]
  pKa: 9.1

## CCOC(=O)N1CCN(Cc2noc(-c3cc(Cl)ccc3F)n2)CC1
[1]
  logD: 4.3
[16]
  IC50: 31 µM
[17]
  pKa: 4

## c1ccc(-c2noc(-c3ccccc3)n2)cc1
[1]
  logD: 5.9
[2]
  solubility: 7 µM (≈ 1.56 µg/mL)
